Data: ChEMBL document CHEMBL1126705, “16 beta-([18F]fluoro)estrogens: systematic investigation of a new series of fluorine-18-labeled estrogens as potential imaging agents for estrogen-receptor-positive breast tumors” (J Med Chem, 1993)

What was measured:
[1] = target: T1, Estrogen receptor (Rattus norvegicus) (UniProt P06211+Q62986)
Rattus norvegicus [2] = assay: Tested in vivo for the biodistribution in rat ovaries after 3 hours following an intravenous dose of 120 microCi of drug in 10%ethanol saline; format: ADME, organism-based, Female gonad
Outline: (§1)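 Immature (25-day-old) female Sprague-Dawley rats, ether-anesthetized, given the fluorine-18-labeled estrogen by femoral vein injection in 10% ethanol saline. […] Other groups were killed by decapitation at 1 or 3 h. Blood and organs were weighed and gamma-counted. Data are % injected dose/g, mean ± SD, typically n = 5 per group.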

Rattus norvegicus [3] = assay: Tested in vivo for the biodistribution in rat uterus/muscle after 3 hours following an intravenous dose of 120 microCi of drug in 10%ethanol saline; format: ADME, organism-based, Muscle tissue
Outline: (§2)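 Female Sprague-Dawley rats, 25 days old (~40–53 g), ether-anesthetized, given the 18F-labeled estrogen iv via femoral vein in 10% ethanol saline. […] Others were sacrificed by decapitation at 1 or 3 h. Blood and organs were excised, weighed and gamma counted as % injected dose/g, mean ± SD, typically n = 5 (4–6).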

Rattus norvegicus [4] = assay: Tested in vivo for the biodistribution in rat uterus after 3 hours following an intravenous dose of 120 microCi of drug in 10%ethanol saline; format: ADME, organism-based
Outline: as §1

Rattus norvegicus [5] = assay: Tested in vivo for the biodistribution in blood of female rat at 1 hour after intravenous dose of 120 microCi of drug in 10%ethanol saline; format: ADME, organism-based
Outline: (§3)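 Female Sprague-Dawley rats (25 days old, 40 g) under ether received 120 μCi of tracer iv (femoral vein; effective specific activity 1306 Ci/mmol) in 10% ethanol saline. They were decapitated at 1 h (n = 6) or 3 h (n = 5). Tissues were weighed and gamma-counted, reported as % injected dose/g, mean ± SD.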

Rattus norvegicus [6] = assay: Tested in vivo for the biodistribution in rat muscle after 3 hours following an intravenous dose of 120 microCi of drug in 10%ethanol saline; format: ADME, organism-based, Muscle tissue
Outline: as §1

Rattus norvegicus [7] = assay: Tested in vivo for the biodistribution in blood of female rat after 3 hours following an intravenous dose of 120 microCi of drug in 10%ethanol saline; format: ADME, organism-based
Outline: as §3

Rattus norvegicus [8] = assay: Tested in vivo for the biodistribution in blood of female rat at 1 hour after intravenous dose of 120 microCi of the drug and 15 u g of estradiol; format: ADME, organism-based
Rattus norvegicus [9] = assay: Tested in vivo for the biodistribution in rat bone after 3 hours following an intravenous dose of 120 microCi of drug in 10%ethanol saline; format: ADME, organism-based, Bone element
Outline: as §3

[10] = target: T1, Estrogen receptor (Rattus norvegicus); remark: listed apart in the source
[11] = target: T2, Alpha-fetoprotein (Rattus norvegicus) (UniProt P02773); assay: Relative binding affinity for Alphafetoprotein
T2 sequence (whole entry): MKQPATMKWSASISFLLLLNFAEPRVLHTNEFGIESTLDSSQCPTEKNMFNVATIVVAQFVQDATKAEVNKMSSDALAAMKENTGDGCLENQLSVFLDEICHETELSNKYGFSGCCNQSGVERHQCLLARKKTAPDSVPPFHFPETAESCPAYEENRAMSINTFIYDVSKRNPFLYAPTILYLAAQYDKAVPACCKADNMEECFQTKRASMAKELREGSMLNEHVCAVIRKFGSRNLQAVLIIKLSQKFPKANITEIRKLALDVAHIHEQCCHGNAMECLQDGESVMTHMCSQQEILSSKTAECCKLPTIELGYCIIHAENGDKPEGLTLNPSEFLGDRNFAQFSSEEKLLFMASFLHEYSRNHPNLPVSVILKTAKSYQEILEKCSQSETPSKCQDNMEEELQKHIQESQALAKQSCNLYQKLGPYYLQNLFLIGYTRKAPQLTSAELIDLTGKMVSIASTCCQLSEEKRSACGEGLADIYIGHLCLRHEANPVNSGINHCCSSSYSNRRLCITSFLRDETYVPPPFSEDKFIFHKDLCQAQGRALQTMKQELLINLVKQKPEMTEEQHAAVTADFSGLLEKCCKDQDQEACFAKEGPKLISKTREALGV

Rattus norvegicus [12] = assay: Tested in vivo for the biodistribution in rat muscle at 1 hour after intravenous dose of 120 microCi of the drug and 15 ug of estradiol; format: ADME, organism-based, Muscle tissue
Outline: as §1

Rattus norvegicus [13] = assay: Tested in vivo for the biodistribution in rat ovaries at 1 hour after intravenous dose of 120 microCi of drug in 10%ethanol saline; format: ADME, organism-based, Female gonad
Outline: as §1

Rattus norvegicus [14] = assay: Tested in vivo for the biodistribution in rat bone at 1 hour after intravenous dose of 120 microCi of drug in 10%ethanol saline; format: ADME, organism-based, Bone element
Outline: as §3

Rattus norvegicus [15] = assay: Tested in vivo for the biodistribution in rat fat after 3 hours following an intravenous dose of 120 microCi of drug in 10%ethanol saline; format: ADME, organism-based, Adipose tissue
Outline: as §3

Rattus norvegicus [16] = assay: Tested in vivo for the biodistribution in rat fat at 1 hour after intravenous dose of 120 microCi of drug in 10%ethanol saline; format: ADME, organism-based, Adipose tissue
Outline: as §3

Rattus norvegicus [17] = assay: Tested in vivo for the biodistribution in rat uterus/muscle at 1 hour after intravenous dose of 120 microCi of the drug and 15 micro g of estradiol; format: ADME, organism-based, Muscle tissue
Outline: as §2

Rattus norvegicus [18] = assay: Tested in vivo for the biodistribution in rat muscle at 1 hour after intravenous dose of 120 microCi of drug in 10%ethanol saline; format: ADME, organism-based, Muscle tissue
Outline: as §1

Rattus norvegicus [19] = assay: Tested in vivo for the biodistribution in rat kidney at 1 hour after intravenous dose of 120 microCi of the drug and 15 u g of estradiol; format: ADME, organism-based
Rattus norvegicus [20] = assay: Tested in vivo for the biodistribution in rat uterus at 1 hour after intravenous dose of 120 microCi of drug in 10%ethanol saline; format: ADME, organism-based
Outline: as §1

Rattus norvegicus [21] = assay: Tested in vivo for the biodistribution in rat liver after 3 hours following an intravenous dose of 120 microCi of drug in 10%ethanol saline; format: ADME, organism-based
Outline: as §1

Rattus norvegicus [22] = assay: Tested in vivo for the biodistribution in rat liver at 1 hour after intravenous dose of 120 microCi of drug in 10%ethanol saline; format: ADME, organism-based
Outline: as §1

[23] = Partition coefficient (logP); format: physicochemical; conditions: octanol/water
Outline: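 Octanol/water log P estimated from log k'w measured by reversed-phase HPLC (Minick method) on a C8 silica column.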

Rattus norvegicus [24] = assay: Tested in vivo for the biodistribution in rat kidney after 3 hours following an intravenous dose of 120 microCi of drug in 10%ethanol saline; format: ADME, organism-based
Outline: as §3

Rattus norvegicus [25] = assay: Tested in vivo for the biodistribution in rat uterus/blood after 3 hours following an intravenous dose of 120 microCi of drug in 10%ethanol saline; format: ADME, organism-based
Outline: as §2

Rattus norvegicus [26] = assay: Tested in vivo for the biodistribution in rat liver at 1 hour after intravenous dose of 120 microCi of the drug and 15 u g of estradiol; format: ADME, organism-based
Outline: as §1

[27] = target: T3, Sex hormone-binding globulin (Homo sapiens) (UniProt P04278); assay: Relative binding affinity against sex steroid binding protein (SBP)
T3 sequence (whole entry): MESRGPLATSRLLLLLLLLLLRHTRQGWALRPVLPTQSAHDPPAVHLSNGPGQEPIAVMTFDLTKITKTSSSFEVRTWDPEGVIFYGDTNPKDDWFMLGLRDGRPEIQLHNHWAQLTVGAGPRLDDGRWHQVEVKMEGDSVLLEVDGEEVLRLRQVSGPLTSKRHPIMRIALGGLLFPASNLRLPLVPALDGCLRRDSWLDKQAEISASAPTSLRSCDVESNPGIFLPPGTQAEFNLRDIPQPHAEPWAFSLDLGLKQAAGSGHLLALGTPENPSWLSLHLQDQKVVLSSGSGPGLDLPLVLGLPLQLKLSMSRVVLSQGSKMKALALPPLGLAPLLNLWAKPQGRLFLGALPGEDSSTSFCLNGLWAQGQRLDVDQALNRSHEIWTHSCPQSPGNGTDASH

Rattus norvegicus [28] = assay: Tested in vivo for the biodistribution in rat kidney at 1 hour after intravenous dose of 120 microCi of drug in 10%ethanol saline; format: ADME, organism-based
Outline: as §3

Rattus norvegicus [29] = assay: Tested in vivo for the biodistribution in rat uterus at 1 hour after intravenous dose of 120 microCi of the drug and 15 micro g of estradiol; format: ADME, organism-based
Outline: as §1

Rattus norvegicus [30] = assay: Tested in vivo for the biodistribution in rat uterus/muscle at 1 hour after intravenous dose of 120 microCi of drug in 10%ethanol saline; format: ADME, organism-based, Muscle tissue
Outline: as §2

Rattus norvegicus [31] = assay: Tested in vivo for the biodistribution in rat fat at 1 hour after intravenous dose of 120 microCi of the drug and 15 micro g of estradiol; format: ADME, organism-based, Adipose tissue
Rattus norvegicus [32] = assay: Tested in vivo for the biodistribution in rat bone at 1 hour after intravenous dose of 120 microCi of the drug and 15 ug of estradiol; format: ADME, organism-based, Bone element
Rattus norvegicus [33] = assay: Tested in vivo for the biodistribution in rat uterus/blood at 1 hour after intravenous dose of 120 microCi of the drug and 15 ug of estradiol; format: ADME, organism-based
Outline: as §2

Rattus norvegicus [34] = assay: Tested in vivo for the biodistribution in rat uterus/blood at 1 hour after intravenous dose of 120 microCi of drug in 10%ethanol saline; format: ADME, organism-based
Outline: as §2

Rattus norvegicus [35] = assay: Tested in vivo for the biodistribution in rat ovaries at 1 hour after intravenous dose of 120 microCi of the drug and 15 ug of estradiol; format: ADME, organism-based, Female gonad
Outline: as §1

`C[C@]12CC[C@@H]3c4ccc(O)cc4CC[C@H]3[C@@H]1C[C@H](F)[C@@H]2O` showed a BSI [1] of 19, an Injected (Rattus norvegicus [2]) of 0.615% and an Injected (Rattus norvegicus [3]) of 9.05%. For the same compound, the Injected (Rattus norvegicus [4]) was 1.176%, the Injected (Rattus norvegicus [5]) was 0.949% and the “Injected (dose/g)” value (Rattus norvegicus [6]) was 0.151%. The Injected (Rattus norvegicus [7]) was 0.534%, the Injected (Rattus norvegicus [8]) was 1.486% and the “Injected (dose/g)” value (Rattus norvegicus [9]) was 1.201%. It also gave an NSB [10] of 0.63, a relative binding affinity (RBA) [11] of 20 and an Injected (Rattus norvegicus [12]) of 0.466%. The Injected (dose/g) (Rattus norvegicus [13]) was 1.91%, the “Injected (dose/g)” value (Rattus norvegicus [14]) was 1.008% and the Injected (Rattus norvegicus [15]) was 0.131%. The Injected (Rattus norvegicus [16]) was 0.31%, the Injected (Rattus norvegicus [17]) was 2.685% and the “Injected (dose/g)” value (Rattus norvegicus [18]) was 0.402%. The “Injected (dose/g)” value (Rattus norvegicus [19]) was 3.388%, the Injected (Rattus norvegicus [20]) was 4.994% and the “Injected (dose/g)” value (Rattus norvegicus [21]) was 1.483%. For the same compound, the “Injected (dose/g)” value (Rattus norvegicus [22]) was 2.957%, the logP [23] was 2.81 and the Injected (Rattus norvegicus [24]) was 0.821%. It also gave an Injected (Rattus norvegicus [25]) of 2.273%, an Injected (Rattus norvegicus [26]) of 3.771% and a relative binding affinity (RBA) [27] of 8.9. The Injected (Rattus norvegicus [28]) was 2.051%, the Injected (Rattus norvegicus [29]) was 1.257% and the Injected (Rattus norvegicus [30]) was 15.22%. For the same compound, the “Injected (dose/g)” value (Rattus norvegicus [31]) was 0.391%, the Injected (Rattus norvegicus [32]) was 1.216% and the Injected (Rattus norvegicus [33]) was 0.857%. For the same compound, the “Injected (dose/g)” value (Rattus norvegicus [34]) was 5.631% and the “Injected (dose/g)” value (Rattus norvegicus [35]) was 1.189%.
